Source: ChEMBL document CHEMBL1143374, “Solution- and solid-phase synthesis and anti-HIV activity of maslinic acid derivatives containing amino acids and peptides” (2009)
Calls of active or inactive are those of the source. The rule behind the calls is not given here.

Experiments:
[1] = system: Human immunodeficiency virus 1; assay: Antiviral activity against HIV1 NL4-3 infected human MT2 cells assessed as viral infection at 10 uM administered 30 mins before viral challenge by luciferase reporter gene activation assay relative to control; format: functional
How it was run: (§1)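 MT-2 cells at 10^6/mL in RPMI 1640 with 10% heat-inactivated FBS, 37 °C, 5% CO2. Cells were pretreated 30 min, then infected with VSV-pseudotyped pNL4-3.Luc.R−E− virus made in 293T cells (200 ng p24). After 20 h: PBS wash, lysis in Tris-phosphate pH 7.8 buffer, luciferase read. Value is % of untreated infected cells (100%), ±S.D.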

[2] = system: Human immunodeficiency virus 1; assay: Antiviral activity against HIV1 NL4-3 infected human MT2 cells assessed as viral infection at 25 uM administered 30 mins before viral challenge by luciferase reporter gene activation assay relative to control; format: functional; how it was run: as §1
[3] = system: MT2; assay: Induction of apoptosis in HIV1 NL4-3 infected human MT2 cells at 10 uM administered 30 mins before viral challenge measured after 24 hrs by propidium iodide staining and flow cytometry; format: functional
How it was run: (§2)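 MT-2 cells at 10^6/mL were pretreated 30 min, then infected 24 h with VSV-pseudotyped HIV-1 luciferase virus. Phase percentages were taken; apoptosis was scored as the sub-G0/G1 (hypodiploid) fraction.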

[4] = system: MT2; assay: Induction of apoptosis in HIV1 NL4-3 infected human MT2 cells at 25 uM administered 30 mins before viral challenge measured after 24 hrs by propidium iodide staining and flow cytometry; format: functional; how it was run: as §2
[5] = system: MT2; assay: Cell cycle arrest in HIV1 NL4-3 infected human MT2 cells assessed as accumulation at G0/G1 phase at 10 uM administered 30 mins before viral challenge measured after 24 hrs by propidium iodide staining and flow cytometry; format: functional; how it was run: as §2
[6] = system: MT2; assay: Cell cycle arrest in HIV1 NL4-3 infected human MT2 cells assessed as accumulation at G0/G1 phase at 25 uM administered 30 mins before viral challenge measured after 24 hrs by propidium iodide staining and flow cytometry; format: functional; how it was run: as §2
[7] = system: MT2; assay: Cell cycle arrest in HIV1 NL4-3 infected human MT2 cells assessed as accumulation at S phase at 10 uM administered 30 mins before viral challenge measured after 24 hrs by propidium iodide staining and flow cytometry; format: functional; how it was run: as §2
[8] = system: MT2; assay: Cell cycle arrest in HIV1 NL4-3 infected human MT2 cells assessed as accumulation at S phase at 25 uM administered 30 mins before viral challenge measured after 24 hrs by propidium iodide staining and flow cytometry; format: functional; how it was run: as §2
[9] = system: MT2; assay: Cell cycle arrest in HIV1 NL4-3 infected human MT2 cells assessed as accumulation at G2/M phase at 10 uM administered 30 mins before viral challenge measured after 24 hrs by propidium iodide staining and flow cytometry; format: functional; how it was run: as §2
[10] = system: MT2; assay: Cell cycle arrest in HIV1 NL4-3 infected human MT2 cells assessed as accumulation at G2/M phase at 25 uM administered 30 mins before viral challenge measured after 24 hrs by propidium iodide staining and flow cytometry; format: functional; how it was run: as §2
[11] = system: MT2; assay: Induction of apoptosis in HIV1 NL4-3 infected human MT2 cells administered 30 mins before viral challenge measured after 24 hrs by propidium iodide staining and flow cytometry; format: functional, cell-based; how it was run: as §2

Row | Structure (SMILES) | Activity [1] | Activity [2] | other results
1 | COC(=O)[C@H](C)NC(=O)[C@]12CCC(C)(C)C[C@H]1C1=CC[C@@H]3[C@@]4(C)C[C@@H](O)[C@H](O)C(C)(C)[C@@H]4CC[C@@]3(C)[C@]1(C)CC2 | 63.6% | 8.9% | 
2 | CC1(C)CC[C@]2(C(=O)NCC(=O)O)CC[C@]3(C)C(=CC[C@@H]4[C@@]5(C)C[C@@H](O)[C@H](O)C(C)(C)[C@@H]5CC[C@]43C)[C@@H]2C1 | 162.1% | 130.7% | 
3 | C[C@H](NC(=O)CCCCCNC(=O)[C@]12CCC(C)(C)C[C@H]1C1=CC[C@@H]3[C@@]4(C)C[C@@H](O)[C@H](O)C(C)(C)[C@@H]4CC[C@@]3(C)[C@]1(C)CC2)C(=O)O | 107% | 70.2% | 
4 | C[C@H](NC(=O)[C@]12CCC(C)(C)C[C@H]1C1=CC[C@@H]3[C@@]4(C)C[C@@H](O)[C@H](O)C(C)(C)[C@@H]4CC[C@@]3(C)[C@]1(C)CC2)C(=O)NCC(=O)O | 134.5% | 184.8% | 
5 | COC(=O)CCCCCCCCCCNC(=O)[C@]12CCC(C)(C)C[C@H]1C1=CC[C@@H]3[C@@]4(C)C[C@@H](O)[C@H](O)C(C)(C)[C@@H]4CC[C@@]3(C)[C@]1(C)CC2 | 66.9% | 35.6% | 
6 | CC1(C)CC[C@]2(C(=O)O)CC[C@]3(C)C(=CC[C@@H]4[C@@]5(C)C[C@@H](O)[C@H](O)C(C)(C)[C@@H]5CC[C@]43C)[C@@H]2C1 [MASLINIC ACID] | 56.3% | 6.7% | Activity [3]: 13.5%; Activity [4]: 51.8%; Activity [5]: 47.9%; Activity [6]: 23.1%; Activity [7]: 20.6%; Activity [8]: 17.7%; Activity [9]: 18.4%; Activity [10]: 7.5%
7 | CC(C)[C@H](NC(=O)CCCNC(=O)[C@]12CCC(C)(C)C[C@H]1C1=CC[C@@H]3[C@@]4(C)C[C@@H](O)[C@H](O)C(C)(C)[C@@H]4CC[C@@]3(C)[C@]1(C)CC2)C(=O)O | 66.2% | 130.2% | 
8 | CC(C)[C@H](NC(=O)CCCCCCCCCCNC(=O)[C@]12CCC(C)(C)C[C@H]1C1=CC[C@@H]3[C@@]4(C)C[C@@H](O)[C@H](O)C(C)(C)[C@@H]4CC[C@@]3(C)[C@]1(C)CC2)C(=O)O | 44.9% | 21.2% | Activity [3]: 2.1%; Activity [4]: 4.6%; Activity [5]: 54.6%; Activity [6]: 59.2%; Activity [7]: 21.4%; Activity [8]: 20.5%; Activity [9]: 21.6%; Activity [10]: 15.5%
9 | CC1(C)CC[C@]2(C(=O)NCCCCCC(=O)O)CC[C@]3(C)C(=CC[C@@H]4[C@@]5(C)C[C@@H](O)[C@H](O)C(C)(C)[C@@H]5CC[C@]43C)[C@@H]2C1 | 146.4% | 79.3% | 
10 | CC(C)[C@H](NC(=O)CCCCCNC(=O)[C@]12CCC(C)(C)C[C@H]1C1=CC[C@@H]3[C@@]4(C)C[C@@H](O)[C@H](O)C(C)(C)[C@@H]4CC[C@@]3(C)[C@]1(C)CC2)C(=O)O | 83.8% | 96.5% | 
11 | C[C@H](NC(=O)[C@]12CCC(C)(C)C[C@H]1C1=CC[C@@H]3[C@@]4(C)C[C@@H](O)[C@H](O)C(C)(C)[C@@H]4CC[C@@]3(C)[C@]1(C)CC2)C(=O)O | 124.2% | 60.9% | 
12 | COC(=O)[C@@H](NC(=O)[C@]12CCC(C)(C)C[C@H]1C1=CC[C@@H]3[C@@]4(C)C[C@@H](O)[C@H](O)C(C)(C)[C@@H]4CC[C@@]3(C)[C@]1(C)CC2)C(C)C | 72% | 11.1% | 
13 | CC1(C)CC[C@]2(C(=O)NCCCC(=O)NCC(=O)O)CC[C@]3(C)C(=CC[C@@H]4[C@@]5(C)C[C@@H](O)[C@H](O)C(C)(C)[C@@H]5CC[C@]43C)[C@@H]2C1 | 112.3% | 143.3% | 
14 | CC1(C)CC[C@]2(C(=O)NCCCCCCCCCCC(=O)O)CC[C@]3(C)C(=CC[C@@H]4[C@@]5(C)C[C@@H](O)[C@H](O)C(C)(C)[C@@H]5CC[C@]43C)[C@@H]2C1 | 56.7% | 21.5% | Activity [3]: 3.5%; Activity [4]: 5.2%; Activity [5]: 62.6%; Activity [6]: 53.7%; Activity [7]: 18.8%; Activity [8]: 22.2%; Activity [9]: 15.1%; Activity [10]: 18.9%
15 | COC(=O)CCCNC(=O)[C@]12CCC(C)(C)C[C@H]1C1=CC[C@@H]3[C@@]4(C)C[C@@H](O)[C@H](O)C(C)(C)[C@@H]4CC[C@@]3(C)[C@]1(C)CC2 | 32.5% | 12% | Activity [11]: Active
16 | COC(=O)CCCCCNC(=O)[C@]12CCC(C)(C)C[C@H]1C1=CC[C@@H]3[C@@]4(C)C[C@@H](O)[C@H](O)C(C)(C)[C@@H]4CC[C@@]3(C)[C@]1(C)CC2 | 69.6% | 36.8% | 
17 | CC(C)[C@H](NC(=O)[C@]12CCC(C)(C)C[C@H]1C1=CC[C@@H]3[C@@]4(C)C[C@@H](O)[C@H](O)C(C)(C)[C@@H]4CC[C@@]3(C)[C@]1(C)CC2)C(=O)O | 102.8% | 121.2% | 
18 | CC1(C)CC[C@]2(C(=O)NCCCC(=O)O)CC[C@]3(C)C(=CC[C@@H]4[C@@]5(C)C[C@@H](O)[C@H](O)C(C)(C)[C@@H]5CC[C@]43C)[C@@H]2C1 | 126.4% | 93.8% | 
19 | COC(=O)CNC(=O)[C@]12CCC(C)(C)C[C@H]1C1=CC[C@@H]3[C@@]4(C)C[C@@H](O)[C@H](O)C(C)(C)[C@@H]4CC[C@@]3(C)[C@]1(C)CC2 | 75.5% | 56.3% | 
20 | C[C@H](NC(=O)CCCCCCCCCCNC(=O)[C@]12CCC(C)(C)C[C@H]1C1=CC[C@@H]3[C@@]4(C)C[C@@H](O)[C@H](O)C(C)(C)[C@@H]4CC[C@@]3(C)[C@]1(C)CC2)C(=O)O | 71.7% | 27.6% | 
21 | CC1(C)CC[C@]2(C(=O)NCCCCCC(=O)NCC(=O)O)CC[C@]3(C)C(=CC[C@@H]4[C@@]5(C)C[C@@H](O)[C@H](O)C(C)(C)[C@@H]5CC[C@]43C)[C@@H]2C1 | 125.7% | 122.1% | 
22 | C[C@H](NC(=O)CCCCCNC(=O)[C@]12CCC(C)(C)C[C@H]1C1=CC[C@@H]3[C@@]4(C)C[C@@H](O)[C@H](O)C(C)(C)[C@@H]4CC[C@@]3(C)[C@]1(C)CC2)C(=O)NCC(=O)O | 170.2% | 89.6% | 
23 | CC1(C)CC[C@]2(C(=O)NCCCCCCCCCCC(=O)NCC(=O)O)CC[C@]3(C)C(=CC[C@@H]4[C@@]5(C)C[C@@H](O)[C@H](O)C(C)(C)[C@@H]5CC[C@]43C)[C@@H]2C1 | 85.6% | 49.8% | 
24 | C[C@H](NC(=O)CCCNC(=O)[C@]12CCC(C)(C)C[C@H]1C1=CC[C@@H]3[C@@]4(C)C[C@@H](O)[C@H](O)C(C)(C)[C@@H]4CC[C@@]3(C)[C@]1(C)CC2)C(=O)O | 83.7% | 50.1% | 
